Test results published in ChEMBL document CHEMBL1135729, “Synthesis and biological evaluation of a new set of pyrazolo[1,5-c]quinazoline-2-carboxylates as novel excitatory amino acid antagonists” (J Med Chem, 2002).

Tests used:
[1] = target: T1, Glutamate receptor ionotropic, AMPA (Rattus norvegicus, UniProt P19490+P19491+P19492+P19493); experiment: Displacement of [3H]AMPA from Ionotropic glutamate receptor AMPA in rat cortical membranes.; format: cell membranes, Membrane
[2] = target: T2, Glutamate receptor ionotropic, NMDA 1 (Rattus norvegicus, UniProt P35439); experiment: Displacement of [3H]glycine from N-methyl-D-aspartate glutamate receptor 1 in rat cortical membranes; format: cell membranes, Membrane
[3] = target: Glutamate receptor ionotropic, kainate (Rattus norvegicus) (UniProt P22756+Q01812+P42260+P42264+Q63273); experiment: Percent Inhibition of specific [3H]KA binding to Ionotropic glutamate receptor in rat cortical membranes.; format: cell membranes; set-up: concentration or dose not given beside the values; conditions: Membrane; concentration not given here
Summary of the method: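 Membranes resuspended (0.5 mg protein/mL) in 0.05 M Tris-citrate, pH 7.4, preincubated at 37 °C for 30 min, then washed three times in ice-cold buffer. Binding run on ice for 60 min with 5 nM [3H]kainate; nonspecific binding defined with 1 mM glutamate. Separation by GF/C filtration.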

[4] = target: Glutamate receptor ionotropic, kainate; experiment: Inhibition of specific binding […] by displacing [3H]KA, from specific binding sites of Ionotropic glutamate receptor ionotropic kainate in rat cortical membranes; format: cell membranes, Membrane
Summary of the method: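 Rat cortical membranes preincubated at 0.5 mg protein/mL in 0.05 M Tris-citrate pH 7.4, 37 °C for 30 min, then washed thrice in ice-cold buffer. Binding on ice for 60 min with 5 nM [3H]kainate, 0.2-0.3 mg protein per assay. Nonspecific binding defined with 1 mM glutamate. Filtration separation.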

Mus musculus [5] = species on record: Mus musculus; experiment: Concentration that inhibits by 50% depolarization induced by 5M AMPA; format: functional
Summary of the method: (§1)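 Cortical wedge preparation (per Mannaioni et al.). AMPA or NMDA (5 μM) applied for 2 min every 15 min until control peaks were stable, then wedges continuously superfused with antagonist while agonist pulses continued. Afterwards, washout with antagonist-free Krebs and agonist applied every 15 min for 30-60 min to confirm recovery. dc potential between two compartments recorded via Ag/AgCl electrodes. IC50 derived against control peaks; mean ± SEM, n = 4.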

Mus musculus [6] = species on record: Mus musculus; experiment: Concentration that inhibits by 50% depolarization induced by 5M NMDA; format: functional; summary of the method: as §1
[7] = target: T1, Glutamate receptor ionotropic, AMPA; experiment: Inhibition by displacing [3H]AMPA from Ionotropic glutamate receptor AMPA specific binding sites in rat cortical membranes; format: cell membranes
[8] = target: T2, Glutamate receptor ionotropic, NMDA 1; experiment: Inhibition by displacing [3H]-Glycine of N-methyl-D-aspartate glutamate receptor 1 in rat cortical membranes; format: cell membranes, Membrane
[9] = target: Glutamate receptor ionotropic, NMDA 1 (Rattus norvegicus) (UniProt P35439); experiment: (§2) Percent Inhibition by displacing [3H]glycine of N-methyl-D-aspartate glutamate receptor 1 in rat cortical membranes; format: cell membranes; set-up: concentration or dose not given beside the values; conditions: Membrane; concentration not given here
[10] = target: Glutamate receptor ionotropic, AMPA (Rattus norvegicus) (UniProt P19491+P19492+P19493+P19490); experiment: Percent Inhibition by displacing [3H]AMPA from Ionotropic glutamate receptor AMPA specific binding sites in rat cortical membranes; format: cell membranes; set-up: concentration or dose not given beside the values; conditions: concentration not given here
[11] = target: T2, Glutamate receptor ionotropic, NMDA 1; experiment: as §2; format: cell membranes, Membrane
Glutamate NMDA receptor = experiment: Inhibition of stimulated [3H](+)-MK-801 binding to N-methyl-D-aspartate glutamate receptor in rat cortical membranes incubated with 10 uM glutamate and 0.1 uM glycine.

Row | Compound | Ki [1] [µM] | Ki [2] [µM] | inhibition [3] [%] | inhibition [9] [%] | inhibition [10] [%] | further results
1 | COC(=O)C1=NN2C(=O)Nc3cc(Cl)ccc3C2C1 (stereo not given) | 17.3 | 10.6 | 3 |  |  | 
2 | O=Cc1ccn(-c2cc3c(cc2Cl)nc(O)n2nc(C(=O)O)cc32)c1 |  |  |  |  |  | IC50 [4]: 5.5 µM; IC50 (Mus musculus [5]): 0.5 µM; IC50 (Mus musculus [6]): 25 µM; Ki [7]: 0.27 µM; Ki [8]: 8.2 µM
3 | O=C(O)c1cc2c3cc([N+](=O)[O-])ccc3nc(O)n2n1 | 26 |  | 24 | 35 |  | 
4 | O=C(O)c1cc2c3cc(Cl)c(Cl)cc3[nH]c(=O)n2n1 | 2.4 | 0.16 |  |  |  | IC50 [4]: 41 µM
5 | O=C(O)C1=NN2C(=O)Nc3cc(Cl)c(Cl)cc3C2C1 (stereo not given) | 2.65 |  | 17 |  |  | Ki [8]: 0.19 µM
6 | O=C(O)c1cc2n(n1)C(C(=O)O)Nc1ccccc1-2 (stereo not given) |  |  | 11 | 35 | 0 | 
7 | O=C(O)c1cc2n(n1)C(C(=O)O)Nc1cc(Cl)ccc1-2 (stereo not given) |  |  | 13 | 25 | 7 | 
8 | O=C(O)C1=NN2C(=O)Nc3ccccc3C2C1 (stereo not given) | 96 | 2 |  |  |  | IC50 [4]: 19.5 µM
9 | CCOC(=O)c1cc2c3cc([N+](=O)[O-])c(Cl)cc3nc(O)n2n1 |  |  | 23 |  |  | 
10 | CCOC(=O)c1cc2c3cc(-n4ccc(C=O)c4)c(Cl)cc3nc(O)n2n1 |  |  | 29 |  |  | IC50 (Mus musculus [5]): 1 µM; IC50 (Mus musculus [6]): > 50 µM; Ki [7]: 1.4 µM; Ki [8]: 57 µM
11 | O=C(O)c1cc2c3cc(-n4cnnc4)c(Cl)cc3[nH]c(=O)n2n1 | 0.14 |  |  |  |  | IC50 (Mus musculus [6]): 20 µM
12 | COC(=O)C1=NN2C(=O)Nc3ccccc3C2C1 (stereo not given) |  |  | 0 | 40 | 29 | 
13 | CCOC(=O)c1cc2c3cc(N)c(Cl)cc3nc(O)n2n1 |  |  | 11 | 40 | 33 | 
14 | COC(=O)C1=NN2C(=O)Nc3cc(Cl)c(Cl)cc3C2C1 (stereo not given) | 8.5 | 4 | 9 |  |  | 
15 | COC(=O)c1cc2c3cc(Cl)c(Cl)cc3nc(O)n2n1 |  | 1.3 | 10 |  | 42 | 
16 | O=C(O)c1nc2c(=O)[nH]c3cc(Cl)c(-n4cnnc4)cc3n2n1 [TQX-173] |  |  |  |  |  | Ki [8]: 33.5 µM
17 | CCOC(=O)c1cc2c3cc(-n4cnnc4)c(Cl)cc3nc(O)n2n1 | 0.87 |  | 38 | 18 |  | IC50 (Mus musculus [5]): 1.75 µM; IC50 (Mus musculus [6]): > 50 µM
18 | O=C(O)C1=NN2C(=O)Nc3cc(Cl)ccc3C2C1 (stereo not given) | 7.2 | 0.24 | 20 |  |  | 
19 | O=C(O)c1cc2c3cc([N+](=O)[O-])c(Cl)cc3[nH]c(=O)n2n1 | 0.74 |  |  |  |  | IC50 [4]: 23 µM; Ki [11]: 1.1 µM
20 | CCOC(=O)c1cc2c3ccccc3[nH]c(=O)n2n1 | 42 | 33.3 |  |  |  | 
21 | CCOC(=O)c1cc2c3ccccc3nc(O)n2n1 |  |  | 12 |  |  | 
22 | O=C(O)c1cc2c3ccc(Cl)cc3nc(O)n2n1 | 2.3 | 0.48 |  |  |  | IC50 [4]: 60 µM
23 | CCOC(=O)c1cc2c3cc([N+](=O)[O-])c(Cl)cc3[nH]c(=O)n2n1 | 8.2 | 10.6 |  |  |  | 
24 | CCOC(=O)c1cc2n(n1)C(C(=O)O)Nc1cc(Cl)ccc1-2 (stereo not given) |  |  | 1 | 5 | 6 | 
25 | CCOC(=O)c1cc2c3ccc(Cl)cc3nc(O)n2n1 |  |  | 15 |  |  | 
26 | O=C(O)c1cc2c3ccccc3nc(O)n2n1 | 12.4 | 1.41 | 26 |  |  | IC50 (Glutamate NMDA receptor): 10.4 µM
27 | CCOC(=O)c1cc2c3ccc(Cl)cc3[nH]c(=O)n2n1 | 72 | 26.5 |  |  |  | 
28 | CCOC(=O)c1cc2n(n1)C(C(=O)O)Nc1ccccc1-2 (stereo not given) |  |  | 0 | 15 | 12 | 
29 | CCOC(=O)c1cc2c3cc(N)ccc3nc(O)n2n1 |  |  | 30 | 30 | 27 | 
30 | CCOC(=O)c1cc2c3cc([N+](=O)[O-])ccc3nc(O)n2n1 |  |  | 4 | 15 | 27 | 
